From ChEMBL document CHEMBL1128444 (J Med Chem, 1995)

Columns and labels:
[1] = biological target: Sodium-dependent serotonin transporter (Rattus norvegicus, UniProt P31652); assay: Binding affinity at the Serotonin transporter in rat midbrain by inhibition of 0.5 nM [3H]-paroxetine binding; assay type: tissue-based
[2] = biological target: Monoamine transporters; Norepininephrine & dopamine (Rattus norvegicus) (UniProt P23977+Q9WTR4); assay: Ratio of IC50 value against NE to that of DA transporters; assay type: protein assay
Outline: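 Competition binding against 0.5 nM [3H]WIN 35,428 (DA transporter) or 0.5 nM [3H]nisoxetine (NE transporter). The IC50 is the mean ± standard error of three or four experiments, each run in triplicate. Selectivity ratios are NE/DA or 5-HT/DA quotients of the IC50 values.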

[3] = biological target: T1, Sodium-dependent dopamine transporter (Rattus norvegicus, UniProt P23977); assay: Binding affinity at the Dopamine transporter in rat striata by inhibition of 0.5 nM [3H]WIN-35428 binding
T1 sequence (P23977 whole entry): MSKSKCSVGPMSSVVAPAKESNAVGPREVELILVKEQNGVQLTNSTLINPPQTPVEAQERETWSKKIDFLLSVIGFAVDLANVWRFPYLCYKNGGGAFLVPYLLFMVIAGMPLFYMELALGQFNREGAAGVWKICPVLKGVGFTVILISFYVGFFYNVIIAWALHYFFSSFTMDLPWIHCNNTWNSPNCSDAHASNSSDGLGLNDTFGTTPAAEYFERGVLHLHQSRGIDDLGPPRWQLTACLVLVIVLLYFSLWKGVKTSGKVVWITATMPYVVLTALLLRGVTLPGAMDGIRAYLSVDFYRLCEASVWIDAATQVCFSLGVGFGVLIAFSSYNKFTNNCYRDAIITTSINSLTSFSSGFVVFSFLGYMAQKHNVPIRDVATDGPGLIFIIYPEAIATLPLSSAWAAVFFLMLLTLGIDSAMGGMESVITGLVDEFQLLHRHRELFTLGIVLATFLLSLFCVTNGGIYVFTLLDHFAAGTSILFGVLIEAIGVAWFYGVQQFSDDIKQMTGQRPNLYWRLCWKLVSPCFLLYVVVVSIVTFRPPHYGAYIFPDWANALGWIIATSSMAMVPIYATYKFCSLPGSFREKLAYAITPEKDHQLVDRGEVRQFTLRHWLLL

[4] = biological target: Monoamine transporters; serotonin & dopamine (Rattus norvegicus) (UniProt P31652+P23977); assay: Ratio of IC50 value against Serotonin transporter to that of dopamine transporter; assay type: protein assay
Sequence of Monoamine transporters; serotonin & dopamine (Rattus norvegicus) (P23977 whole entry, looked up): as the sequence (P23977 whole entry) above
Sequence of Monoamine transporters; serotonin & dopamine (Rattus norvegicus) (P31652 whole entry, looked up): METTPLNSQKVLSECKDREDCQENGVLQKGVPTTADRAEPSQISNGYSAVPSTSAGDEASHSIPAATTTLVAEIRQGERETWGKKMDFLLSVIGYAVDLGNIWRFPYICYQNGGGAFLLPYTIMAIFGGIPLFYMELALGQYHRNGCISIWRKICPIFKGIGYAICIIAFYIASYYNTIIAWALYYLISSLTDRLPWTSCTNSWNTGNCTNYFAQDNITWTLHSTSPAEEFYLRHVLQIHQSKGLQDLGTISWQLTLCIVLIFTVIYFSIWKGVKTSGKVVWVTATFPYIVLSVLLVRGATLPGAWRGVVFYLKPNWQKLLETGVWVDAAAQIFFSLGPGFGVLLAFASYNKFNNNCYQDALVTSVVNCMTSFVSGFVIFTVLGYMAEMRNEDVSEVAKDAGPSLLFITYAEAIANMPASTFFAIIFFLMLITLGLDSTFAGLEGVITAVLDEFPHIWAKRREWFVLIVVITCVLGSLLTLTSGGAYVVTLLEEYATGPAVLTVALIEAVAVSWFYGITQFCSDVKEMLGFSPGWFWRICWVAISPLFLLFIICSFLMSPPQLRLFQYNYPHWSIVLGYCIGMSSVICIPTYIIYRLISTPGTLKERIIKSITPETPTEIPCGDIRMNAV

[5] = biological target: T2, Norepinephrine transporter (Rattus norvegicus, UniProt Q9WTR4); assay: Binding affinity at the Norepinephrine transporter in rat frontal cortex by inhibition of 0.5 nM [3H]nisoxetine binding; assay type: tissue-based
T2 sequence (Q9WTR4 whole entry): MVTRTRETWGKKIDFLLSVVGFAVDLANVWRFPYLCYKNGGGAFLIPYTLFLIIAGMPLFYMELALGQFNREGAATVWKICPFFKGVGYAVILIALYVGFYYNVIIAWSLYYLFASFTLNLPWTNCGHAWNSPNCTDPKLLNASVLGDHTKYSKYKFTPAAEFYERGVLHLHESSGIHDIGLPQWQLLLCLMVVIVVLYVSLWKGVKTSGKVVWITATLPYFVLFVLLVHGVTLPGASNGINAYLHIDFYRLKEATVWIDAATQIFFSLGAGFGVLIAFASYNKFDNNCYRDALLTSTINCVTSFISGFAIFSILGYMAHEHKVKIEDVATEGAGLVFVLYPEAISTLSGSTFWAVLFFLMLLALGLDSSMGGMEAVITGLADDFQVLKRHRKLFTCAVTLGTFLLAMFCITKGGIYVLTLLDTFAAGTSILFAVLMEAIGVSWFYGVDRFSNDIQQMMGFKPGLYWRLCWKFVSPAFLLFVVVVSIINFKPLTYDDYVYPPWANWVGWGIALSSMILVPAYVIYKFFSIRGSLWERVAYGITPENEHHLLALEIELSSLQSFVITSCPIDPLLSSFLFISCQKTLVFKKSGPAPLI

[6] = biological target: T2, Norepinephrine transporter; assay: Inhibition of [3H]NE uptake by rat frontal cortex Norepinephrine transporter; assay type: tissue-based
Outline: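 Rat frontal cortex synaptosomes were used at 10 mg/mL tissue with 5 nM final [3H]norepinephrine and 10 μM pargyline in Krebs phosphate buffer, pH 7.4. Incubation was 3 min at 30 °C, followed by filtration and scintillation counting. Nonspecific uptake was defined with 1 μM desipramine. Three or four experiments were run in triplicate, and Ki was derived by Cheng–Prusoff.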

[7] = biological target: T1, Sodium-dependent dopamine transporter; assay: Inhibition of [3H]DA uptake by rat striatal dopamine transporter
Outline: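 Rat striatal crude synaptosomes were prepared from male Sprague–Dawley rats by 0.32 M sucrose homogenisation and centrifugation at 800g then 2000g. Each tube held 1.5 mg tissue, 0.5 nM [3H]dopamine and 10 μM pargyline in Krebs phosphate buffer, pH 7.4, with dextrose and ascorbate. Incubation was 3 min at 30 °C, followed by filtration and scintillation counting. Nonspecific uptake was defined with 1 μM mazindol. Three or four experiments were run in triplicate, and Ki was derived by Cheng–Prusoff.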

Sequence of Sodium-dependent serotonin transporter (P31652 whole entry): as the sequence (P31652 whole entry, looked up) above

SMILES | IC50 [1] [µM] | Ratio [2] | IC50 [3] [nM] | Ratio [4] | IC50 [5] [µM] | Ki [6] [nM] | Ki [7] [nM]
CON(C)C(=O)C1C(OC(=O)c2ccccc2)CC2CCC1N2C (centres undefined) | 28.2 | 66 | 60 | 469 | 3.94 | – | –
CCOC(=O)C1C(OC(=O)c2ccccc2)CC2CCC1N2C (centres undefined) | 5.8 | 51 | 195 | 30 | 10 | – | –
CCC(CC)OC(=O)C1C(c2ccc(C)cc2)CC2CCC1N2C (centres undefined) | – | 180 | 19.1 | 236 | 3.44 | – | –
CN1C2CCC1C(C(=O)Oc1ccc(Cl)cc1)C(c1ccc(Cl)cc1)C2 (centres undefined) | 16.9 | 89 | 55 | 308 | 4.88 | – | –
CON(C)C(=O)C1C(c2ccc(C)cc2)CC2CCC1N2C (centres undefined) | 3.4 | 173 | 2.55 | 1330 | 0.442 | – | –
CN1C2CCC1C(C(=O)N1CCCCC1)C(c1ccc(Cl)cc1)C2 (centres undefined) | 3.47 | 252 | 6.95 | 499 | 1.75 | – | –
CN1C2CCC1C(C(=O)OCc1ccccc1)C(OC(=O)c1ccccc1)C2 (centres undefined) | 0.302 | 81 | 257 | 1.2 | 20.8 | – | –
CC(C)OC(=O)C1C(OC(=O)c2ccccc2)CC2CCC1N2C (centres undefined) | 25.2 | – | – | – | 30.3 | – | –
CCN(CC)C(=O)C1C(c2ccc(Cl)cc2)CC2CCC1N2C (centres undefined) | 9.43 | 1010 | 5.48 | 1730 | 5.53 | – | –
COC(=O)C1C(c2ccc(Br)cc2)CC2CCC1N2C (centres undefined) | 0.0106 | 22 | 1.69 | 6 | – | – | –
Cc1ccc(C2CC3CCC(C2C(=O)Oc2ccccc2C)N3C)cc1 (centres undefined) | 11 | 1110 | 23.2 | 476 | 25.7 | – | –
COc1ccc(OC(=O)C2C(c3ccc(Cl)cc3)CC3CCC2N3C)cc1 (centres undefined) | 19.7 | 21 | 71 | 277 | 1.52 | – | –
Cc1ccc(C2CC3CCC(C2C(=O)Oc2ccc(Cl)cc2)N3C)cc1 (centres undefined) | 42.8 | 81 | 117 | 366 | 9.52 | – | –
Cc1ccc(C2CC3CCC(C2C(=O)OC2CCCC2)N3C)cc1 (centres undefined) | 0.485 | 148 | 17.8 | 27 | 2.63 | – | –
COC(=O)C1C(c2ccc(N)c(I)c2)CC2CCC1N2C (centres undefined) | 0.12 | 984 | 1.35 | 89 | 1.33 | – | –
COC(=O)C1C(c2ccc(Cl)c(C)c2)CC2CCC1N2C (centres undefined) | 0.0105 | 45 | 0.81 | 13 | 0.0362 | – | –
CCN(CC)C(=O)C1C(c2ccc(C)cc2)CC2CCC1N2C (centres undefined) | 33.9 | 252 | 24.7 | 1370 | 6.22 | – | –
Cc1ccc(OC(=O)C2C(c3ccc(C)cc3)CC3CCC2N3C)cc1 (centres undefined) | 16 | 50 | 81.2 | 197 | 4.1 | – | –
CN1C2CCC1C(C(=O)OC1CC1)C(c1ccc(Cl)cc1)C2 (centres undefined) | – | 245 | 0.96 | 175 | 0.235 | – | –
CN1C2CCC1C(C(=O)OCCCc1ccccc1)C(OC(=O)c1ccccc1)C2 (centres undefined) | 0.374 | 33 | 147 | 2.5 | 4.89 | – | –
CC(C)OC(=O)C1C(c2ccccc2)CC2CCC1N2C (centres undefined) | 23.1 | 377 | 85.1 | 272 | 32 | – | –
CN1C2CCC1C(C(=O)Oc1ccccc1)C(OC(=O)c1ccccc1)C2 (centres undefined) | 33.7 | 277 | 112 | 301 | 31 | – | –
Cc1ccc(OC(=O)C2C(c3ccc(Cl)cc3)CC3CCC2N3C)cc1 (centres undefined) | – | 45 | 27.4 | 44 | 1.28 | – | –
CN1[C@H]2CC[C@@H]1[C@@H](C(=O)N1CCCC1)[C@@H](c1ccc(Cl)cc1)C2 | 12.4 | 2860 | 1.38 | 8980 | 3.95 | – | –
Cc1cccc(OC(=O)C2C(c3ccc(Cl)cc3)CC3CCC2N3C)c1 (centres undefined) | – | 293 | 9.37 | 230 | 2.74 | – | –

SMILES | IC50 [1] [µM] | Ratio [2] | IC50 [3] [nM] | Ratio [4] | IC50 [5] [µM] | Ki [6] [nM] | Ki [7] [nM]
Cc1ccc(C2CC3CCC(C2C(=O)Oc2cccc(C)c2)N3C)cc1 (centres undefined) | – | 261 | 8.19 | 639 | 2.14 | – | –
CON(C)C(=O)C1C(c2ccc(Cl)cc2)CC2CCC1N2C (centres undefined) | 0.724 | 646 | 0.85 | 852 | 0.549 | – | –
CN1C2CCC1C(C(=O)Oc1ccc(I)cc1)C(c1ccc(Cl)cc1)C2 (centres undefined) | 1.23 | 30 | 32.6 | 38 | 0.968 | – | –
CN(C)C(=O)C1C(c2ccc(Cl)cc2)CC2CCC1N2C (centres undefined) | 1.08 | 683 | 1.38 | 782 | 0.942 | – | –
CN1C2CCC1C(C(=O)Oc1ccccc1)C(c1ccccc1)C2 (centres undefined) | 106 | 251 | 76.7 | 1380 | 19.3 | – | –
Cc1ccc(C2CC3CCC(C2C(=O)OC2CC2)N3C)cc1 (centres undefined) | – | 383 | 1.68 | 634 | 0.644 | – | –
CONC(=O)C1C(c2ccc(Cl)cc2)CC2CCC1N2C (centres undefined) | 43.7 | 826 | 10.7 | 4080 | 9.91 | – | –
CN1C2CCC1C(C(=O)OCCc1ccccc1)C(OC(=O)c1ccccc1)C2 (centres undefined) | 0.615 | 110 | 181 | 3.4 | 19.9 | – | –
CN1C2CCC1C(C(=O)N1CCCO1)C(c1ccc(I)cc1)C2 (centres undefined) | 0.13 | 476 | 0.75 | 173 | 0.357 | – | –
Cc1ccccc1OC(=O)C1C(c2ccc(Cl)cc2)CC2CCC1N2C (centres undefined) | – | 1220 | 3.91 | 965 | 4.78 | – | –
CCCOC(=O)C1C(OC(=O)c2ccccc2)CC2CCC1N2C (centres undefined) | 4.52 | 31 | 196 | 23 | 6.12 | – | –
CN1C2CCC1C(C(=O)N1CCC1)C(c1ccc(Cl)cc1)C2 (centres undefined) | 0.814 | 151 | 6.57 | 124 | 0.99 | – | –
CN(C)C(=O)C1C(OC(=O)c2ccccc2)CC2CCC1N2C (centres undefined) | 144 | 58 | 127 | 1130 | 7.33 | – | –
Cc1ccc(C2CC3CCC(C2C(=O)N2CCOCC2)N3C)cc1 (centres undefined) | > 100 | 2020 | 11.7 | > 8550 | 23.6 | – | –
CN1[C@H]2CC[C@@H]1[C@@H](C(=O)N1CCCC1)[C@@H](c1ccc(I)cc1)C2 | 1.73 | 2680 | 0.37 | 4670 | 0.991 | – | –
COC(=O)[C@@H]1C2CC[C@H](C[C@@H]1c1ccccc1)N2C | – | – | – | – | – | 37.2 | 49.8
Cc1ccc(C2CC3CCC(C2C(=O)OC2CCC2)N3C)cc1 (centres undefined) | 2.02 | 1270 | 3.74 | 540 | 4.74 | – | –
CON(C)C(=O)C1C(c2ccc(I)cc2)CC2CCC1N2C (centres undefined) | 0.0739 | 95 | 1.08 | 68 | 0.103 | – | –
COC(=O)C1C(c2ccc(C)cc2)CC2CCC1N2C (centres undefined) | – | – | 1.71 | – | 0.06 | 8.42 | 7.02
CN1C2CCC1C(C(=O)N1CCOCC1)C(c1ccc(Cl)cc1)C2 (centres undefined) | 88.8 | 2950 | 2.9 | 30600 | 8.55 | – | –
CNC(=O)C1C(c2ccc(Cl)cc2)CC2CCC1N2C (centres undefined) | 1.31 | 128 | 12.4 | 106 | 1.58 | – | –
COC(=O)C1C(c2ccc(Cl)c(Cl)c2)CC2CCC1N2C (centres undefined) | 0.00313 | – | 0.79 | 4 | 0.018 | – | –
COc1ccc(OC(=O)C2C(c3ccc(C)cc3)CC3CCC2N3C)cc1 (centres undefined) | 82.3 | 33 | 95.6 | 861 | 3.15 | – | –
CN(C(=O)C1C(c2ccc(Cl)cc2)CC2CCC1N2C)c1ccccc1 (centres undefined) | 23.6 | 48 | 45.5 | 519 | 2.2 | – | –
CN1C2CCC1C(C(=O)N1CCCO1)C(c1ccc(Cl)cc1)C2 (centres undefined) | 2.47 | 736 | 1.47 | 1680 | 1.08 | – | –
